From PubChem
The list is not random: actives were taken first. Their share in the collection is about 3.2%.
DAX1 inh-1 – inhibits human nuclear receptor DAX1. P51843. HEK293 Gal4-DAX1 luciferase reporter, luminescence. inhibition, % at 6.75 µM. 0.99% of 340,000 active. AID 504766;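 active = inhibition above the mean over all tested compounds plus 3 SD, cut at about 4.2% in these data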;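 note: 0% = DAX1-transfected cells with DMSO and 100% = empty-vector control cells with DMSO; inhibition shows as a rise in luminescence from relieved DAX1 repression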
Target sequence (P51843 207-470 limits assumed): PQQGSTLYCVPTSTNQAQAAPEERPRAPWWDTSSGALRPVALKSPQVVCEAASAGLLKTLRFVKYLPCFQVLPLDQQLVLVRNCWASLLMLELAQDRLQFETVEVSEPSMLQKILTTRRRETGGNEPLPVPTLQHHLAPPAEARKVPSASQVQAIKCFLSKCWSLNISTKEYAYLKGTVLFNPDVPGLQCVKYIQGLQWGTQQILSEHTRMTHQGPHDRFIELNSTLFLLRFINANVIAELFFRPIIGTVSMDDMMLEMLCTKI
NR2E3 ag-1 – agonists of human NR2E3 nuclear receptor; 0.35% of 360,000 active; CHO-S Gal4-NCOR/VP16-NR2E3 two-hybrid, luciferase; AID 602229; inhibition of corepressor binding, % at 3.98 µM;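 active = inhibition above the mean of all tested compounds plus 3 SD, cut at about 70% in these data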;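 note: 0% = DMSO with NR2E3 transfected cells and 100% = cells lacking NR2E3 construct; higher means lower luciferase signal from less NR2E3 corepressor binding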
Target sequence (Q9Y5X4 whole entry, looked up, the tested form may be a part): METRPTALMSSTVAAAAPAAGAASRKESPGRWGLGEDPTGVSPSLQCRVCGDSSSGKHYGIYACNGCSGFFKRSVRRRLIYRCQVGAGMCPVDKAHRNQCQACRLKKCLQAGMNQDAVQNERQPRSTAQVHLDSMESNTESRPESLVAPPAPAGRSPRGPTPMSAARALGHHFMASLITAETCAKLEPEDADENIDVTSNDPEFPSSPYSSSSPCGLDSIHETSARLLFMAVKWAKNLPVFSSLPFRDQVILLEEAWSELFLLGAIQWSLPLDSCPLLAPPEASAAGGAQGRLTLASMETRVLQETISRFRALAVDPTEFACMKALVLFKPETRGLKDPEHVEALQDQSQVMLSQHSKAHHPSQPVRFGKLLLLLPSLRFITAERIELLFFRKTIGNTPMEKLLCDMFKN
DAX1 inh-2 – blocks DAX1 repression of SF-1 activated StAR promoter. HEK293T StAR-luciferase reporter, SF-1/DAX-1 repression relief. inhibition, % at 6.8 µM. 1.1% of 370,000 active. AID 652010;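 active = inhibition above the mean over all tested compounds plus 3 SD, cut at about 3.6% in these data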;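 note: 0% = DAX-1 cells with DMSO and 100% = cells lacking DAX-1 with DMSO; higher inhibition means more luminescence from relief of DAX-1 repression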
SMARCA2 act – increases SMARCA2 function in MMTV reporter cells | MG213 cells, MMTV-luciferase reporter, dexamethasone, overnight | activation, % at 9.1 µM | 1% of 370,000 active; in the data active = activation above about 7.8%;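 note: 0% = vehicle wells and 100% = reference activator wells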
JMJD2C inh – human JMJD2C demethylase inhibition. Q9H3R0. GST-JMJD2C(1-420) H3K9me3 demethylation, DELFIA europium. inhibition, % at 2.35 µM. 0.069% of 330,000 active. AID 2099;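 active = more than half of a compound's replicate wells show inhibition beyond 50%, single wells judged on their own value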;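 note: signal counts dimethyl H3K9 product captured on neutravidin plate; 0% = median of DMSO wells and 100% = 0.3 times that DMSO median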
NR2E3 ag-2 – activates human photoreceptor nuclear receptor NR2E3 | Q9Y5X4 | GST-NR2E3/biotin-RetCOR TR-FRET, 1536-well | inhibition of corepressor binding, % at 4.78 µM | 0.12% of 320,000 active;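 active = percent inhibition above the cutoff of mean plus 3 SD of all tested compounds, set per screening campaign, cut at about 20% in these data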;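 note: 0% = DMSO wells and 100% = biotin wells as full block of FRET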
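Assay system: NR2E3–RetCOR corepressor complex. Quantity: 1.35 nM GST-NR2E3. Buffer or medium: pH 7.5 Tris-based buffer. Reagent: biotinylated RetCOR corepressor at 7 nM final. Schedule: 5 h at 4 °C. Detection: TR-FRET, emission read at 617 and 671 nm. Replicates: one well per compound, singlicate testing.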
NR2E3 ag conf – NR2E3 agonism confirmed in two-hybrid assay | shares compounds with NR2E3 ag-1 | CHO-S mammalian two-hybrid NR2E3-NCOR, luciferase luminescence | inhibition, % at 3.98 µM | 51% of 2,300 active | AID 624378;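 active = average inhibition above a cutoff equal to the mean inhibition of all tested compounds plus one SD, cut at about 70% in these data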;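 note: 0% = DMSO in NR2E3 cells and 100% = DMSO in cells lacking NR2E3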
VP16 counter – counter-screen for NR2E3 agonists: GAL4-VP16 reporter inhibitors; shares compounds with NR2E3 ag-1; inhibition, % at 3.98 µM; AID 624379; 29% of 2,300 active; CHO-S GAL4-VP16 luciferase reporter, luminescence;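 active = mean inhibition above a cutoff equal to the average over all tested compounds plus one standard deviation, cut at about 70% in these data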;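 note: luciferase from a UAS reporter driven by GAL4-VP16 transactivation; 0% = DMSO with VP16-transfected cells and 100% = DMSO with cells lacking VP16; higher means less reporter light so more repression of VP16 activity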
* marks the source's active call; other numbers are inactive results; . = no result given.

SMILES	DAX1 inh-1	NR2E3 ag-1	DAX1 inh-2	SMARCA2 act	JMJD2C inh	NR2E3 ag-2	NR2E3 ag conf	VP16 counter
CC(C)(C)c1ccc(-c2nnc(SCC(=O)Nc3ccc4c(c3)OCCO4)n2-c2ccc(Cl)cc2)cc1	.	.	0.4	-2.7	.	.	.	.
Cn1cccc1/C=N\NC(=O)Cc1ccc(Br)c2ccccc12	-0.6	47.7	-1.9	-6.0	2.3	3.1	28.3	53.7
O=C(OC12CCCN(C1)/C(=C/c1ccccc1)C2)c1cccc(F)c1 (stereo not given)	.	.	1.0	3.6	.	.	.	.
COc1ccc(CN2C(=O)CN(S(C)(=O)=O)CC2(C)c2nnnn2C2CCCCC2)cc1 (stereo not given)	.	.	-1.1	-0.6	.	.	.	.
CCn1c(SCC(=O)Nc2ccccc2-c2ccccc2)nnc1-c1ccc(C)cc1	.	.	0.0	-4.7	.	.	.	.
O=C(NCCc1c[nH]c2ccccc12)c1ccc(Sc2ccccc2Cl)c([N+](=O)[O-])c1	.	.	0.0	-5.4	.	.	.	.
CCN(CC)CCCNc1ncnc2ccccc12	-0.1	-23.8	0.6	0.0	-9.2	2.5	.	.
O=C(Nc1cccc(S(=O)(=O)NC2=NCCC2)c1)c1cc(=O)[nH]c2ccccc12	-0.1	-3.1	-0.8	-2.6	-6.5	-0.1	.	.
C/C(=N\NC(=S)NCc1ccccc1)c1ccc2ccccc2c1	-0.6	58.2	-0.2	-1.9	-1.4	1.9	-28.4	-56.5
CCCCOc1ccc(C(=O)NC2CCCCN(Cc3ccccc3C)C2=O)cc1 (stereo not given)	.	.	-4.5	-2.9	.	.	.	.
Cc1ccc(OCc2cc(C(=O)N3CCCCCCC3)no2)cc1C	1.3	-64.6	1.3	5.5	0.5	3.9	.	.
CCOC(=O)[C@]12CCC=C1N(Cc1ccccc1)C(=O)[C@H](CC(=O)N1CCSCC1)C2	.	0.7	-0.2	-4.4	.	.	.	.
COc1ccc(CCN(C)C(=O)c2cccc(S(=O)(=O)N3CCN(c4ccc(F)cc4)CC3)c2)cc1OC	-1.9	61.0	-7.7	-4.9	.	.	61.0	47.0
CCc1ccccc1NC(=O)c1cc(C)nn1-c1ccccc1	.	.	-0.8	-3.8	.	.	.	.
Cc1sc2ncnc(NCC(O)c3ccc([N+](=O)[O-])cc3)c2c1C (stereo not given)	-2.8	105.0*	-1.6	-3.7	-8.0	7.4	94.6*	76.4*
O=C(Nc1ccc(F)cc1)Nc1c(-c2ccc(C(F)(F)F)cc2)nc2ncccn12	.	.	-0.4	0.1	.	.	.	.
O=C(NCC1COc2ccccc2O1)c1ccc(NC(=O)C(Cl)Cl)cc1 (stereo not given)	.	.	-0.8	-1.4	.	.	.	.
Cc1ccc(CONC(=O)c2ccccc2)cc1	4.0	-113.0	2.1	2.2	-4.2	5.2	.	.
COC(=O)C12C=C3CC(C4CC4)=C3C(=O)N1Cc1[nH]c3ccccc3c1C2 (stereo not given)	.	.	-1.7	-0.4	.	.	.	.
CSc1cccc(NS(=O)(=O)c2ccc(-c3coc(C)n3)cc2)c1	0.3	93.2*	-3.0	-3.0	-4.2	-1.2	76.6*	60.1
CCCc1ccc(C(C)NC(=S)NCc2ccc(F)cc2)cc1 (stereo not given)	0.6	77.3*	-0.5	-2.8	1.1	2.2	29.2	28.4
CC(C)N1Cc2nnn(Cc3ccccc3)c2-c2cc(F)ccc2S1(=O)=O	.	.	-1.2	-3.5	.	.	.	.
CC(C)(C)c1ccc(S(=O)(=O)N2CCC(C(=O)NCCC3=CCCCC3)CC2)cc1	.	.	-1.1	1.6	.	.	.	.
Cc1ccc(-n2c(SCC(=O)Nc3ccc(S(=O)(=O)Nc4cc(C)nc(C)n4)cc3)nnc2-c2cccs2)cc1	.	.	1.5	-6.0	.	.	.	.
CCCCCCCCCCn1c2c(c(=N)c3c1CCC3)CCC2	-4.2	98.6*	-3.9	-10.7	-0.6	0.9	100.0*	97.2*
SMILES	DAX1 inh-1	NR2E3 ag-1	DAX1 inh-2	SMARCA2 act	JMJD2C inh	NR2E3 ag-2	NR2E3 ag conf	VP16 counter
O=C1NC(=S)S/C1=C\c1cc(Cl)cc(Cl)c1O	0.8	65.5	-0.5	2.1	.	.	73.0*	60.1
Cc1ccc(-n2c(SCC(=O)c3ccccc3Br)nnc2-c2ccncc2)cc1	.	.	-0.1	1.8	.	.	.	.
CC(=O)Nc1ccc(NS(=O)(=O)c2ccc3c(c2)oc(=O)n3C)cc1	-1.5	-24.0	-0.3	2.3	-4.1	4.4	.	.
CCc1c(C)nc(SCC(=O)NNC(=O)c2ccco2)[nH]c1=O	1.1	-34.2	1.3	-0.1	1.7	-2.8	.	.
O=C(Nc1ccc2oc(=O)ccc2c1)c1cc2ccccc2o1	2.2	-129.0	-0.4	5.3	14.0	-1.1	.	.
CC[C@@H]1CCC[C@@H](O)[C@@H](C)C(=O)O[C@H](C)[C@@H](C)C/C=C(C)/C(OC)=C\C(=O)N(C)C([C@@H](C)CC)C(=O)N(C)[C@@H](C(C)C)C(=O)N(C)[C@@H](COC)C(=O)N2CCC[C@H]2C(=O)N(C)[C@@H](C(C)C)C(=O)N2CCC[C@H]2C(=O)O1 (stereo not given in full)	.	97.3*	-8.4	-7.3	.	.	98.1*	90.9*
O=C(N/N=C\c1c(O)ccc2ccccc12)c1ccc(O)cc1	1.9	-24.9	-2.7	-1.0	-1.7	1.9	.	.
CCCCNS(=O)(=O)CC1NCc2ccccc21 (stereo not given)	.	.	-0.8	-0.1	.	.	.	.
Cc1cccc(NC(=O)N2CCC(N(C)CCC(C)C)CC2)c1	.	.	0.1	-4.6	.	.	.	.
COCCCN1C(=O)[C@H](CC(=O)NCCCN2CCCC2=O)[C@]2(C(=O)OC)CCCCC=C12	.	.	0.3	2.6	.	.	.	.
COc1cccc(CN(C)C(=O)c2cc(COc3ccc(-n4cncn4)cc3)on2)c1	-0.6	66.4	-6.7	-4.0	-34.6	2.9	45.9	40.8
Cc1ccc(-n2nc3c(=O)n(CC(=O)NC(C)CCc4ccccc4)nc(C)c3c2C)cc1 (stereo not given)	-1.4	55.0	.	.	-0.6	1.2	52.0	65.3
Nc1cc(S(=O)(=O)c2ccc(N3CCCCC3)c(N)c2)ccc1N1CCCCC1	-2.0	94.1*	-1.7	-1.8	.	.	95.2*	83.8*
N#Cc1c(-c2ccccc2)cc(-c2ccccc2)nc1SCCC(=O)O	0.6	54.2	-0.2	-2.4	10.7	0.9	74.4*	8.0
Cc1ccc2c(c1)=N/C(=N\c1[nH]c(O)c3ccccc13)N=2	1.8	-84.9	0.6	3.0	.	.	.	.
CC1=C(CC(=O)c2ccccc2)C(=O)c2ccccc2C1=O	-0.9	55.1	-2.1	-6.1	15.0	-1.8	-91.3	-31.2
COc1ccc(N2Cc3ccccc3C2=O)cc1	-1.3	-130.6	2.4	2.5	-29.2	2.1	.	.
Cc1ccc(-n2c(Cc3cccs3)nnc2SCc2ccc(Br)cc2)cc1	.	.	-0.2	-5.9	.	.	.	.
CC(=O)N1CCCc2ccc(NS(=O)(=O)c3ccc(C)c(C)c3)cc21	-0.4	66.5	-0.7	-2.2	-25.6	-1.1	59.8	48.4
